# Assay results taken from ChEMBL document CHEMBL4513216, “Probing the Open Global Health Chemical Diversity Library for Multistage-Active Starting Points for Next-Generation Antimalarials” (ACS Infect Dis, 2020).
# Test: Toxicity liver stage against HepG2, at 10uM
# Format: cell-based
# Set-up: test concentration 10 uM, cell line HepG2-A16-CD81EGFP
# Details: human, HepG2-A16-CD81EGFP cells; read-out: INHIBITION
# Summary of the method: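 Uninfected HepG2-A16-CD81EGFP cells, 3 × 10^3 per well, 1536-well, plated on prespotted compound at 10 μM final, parasite-free screening media added to match infected plates; puromycin 10 μM positive, DMSO 0.5% negative; run in parallel with 48 h PbLuc assay at 37 °C, 5% CO2; viability by CellTiter-Glo luminescence, normalized to controls.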
row,Compound,cytotoxicity at 10 µM
1,O=S(=O)(c1cnccc1N1CCN(CCO)CC1)N1CCCCC1,15.7%
2,CCS(=O)(=O)N1CCc2ccc(NC(=O)NC3CCCCC3)cc21,-4.56%
3,COc1ccc2c(ccn2CCC(=O)NCc2ccc(C(=O)O)cc2)c1,2.25%
4,COC(=O)c1ccc(C2SCC(=O)Nc3c2cnn3C(C)(C)C)cc1 (stereo not given),2.06%
5,COCCn1cnc2ccc(NC(=O)C3CC3)cc2c1=O,-7.89%
6,Cc1cnc2c(c1NCc1ccccn1)c(=O)n(C)c(=O)n2C,-4.32%
7,O=C1CC(NS(=O)(=O)c2ccc3ccccc3c2)CN1 (stereo not given),3.94%
8,COC1(CNC(=O)NCCc2ccccc2)CCSC1 (stereo not given),-12.6%
9,O=C(NCCn1nc(-n2cncn2)ccc1=O)c1ccc(F)cc1F,-8.78%
10,Cc1nc(-c2noc3ccc(C(=O)NCCN(C)C)cc23)co1,2.25%
11,Cn1ccnc1Sc1ccc(S(N)(=O)=O)cn1,-1.6%
12,COc1cc2nc(C)n(CC(=O)O)c(=O)c2cc1OC,5.68%
13,COc1cc(CCC(C)O)c(OC)c2c1OCO2 (stereo not given),6.79%
14,CN(C)CC(=O)N1Cc2nc(C(=O)NCc3ccncc3)oc2C1,-8.58%
15,CCC1=N[C@@]2(CC[C@@H]3CN(S(=O)(=O)N(C)C)C[C@@H]32)C(=O)N1CC(C)C,10.3%
16,Cc1nn(C)c2cnn(CC(=O)NCCc3ccccc3)c12,13.4%
17,Cc1nc(CN2CCOCC2c2[nH]ncc2C)cs1 (stereo not given),2.15%
18,Cc1nc(N(C)C)cc(C2(C)CCCNC2)n1 (stereo not given),2.05%
19,COc1ccccc1NC(=O)NCc1nnc(SC)n1C,-0.145%
20,CCn1cc(S(=O)(=O)NCC(c2ccccc2)N2CCOCC2)c(C)n1 (stereo not given),2.76%
21,COc1ccccc1CN1CCC(Cc2cnc(CN(C)C)cn2)CC1,-6.45%
22,CNC(=O)c1ccc(-c2ccc(CNS(=O)(=O)N(C)C)cc2)nc1C,-2.05%
23,O=C(O)C1CN(c2cncc(Cc3ccccc3F)n2)C1,5.7%

row,Compound,cytotoxicity at 10 µM
1,CCc1nc(CN2CCCN(Cc3noc(C4CC4)n3)CC2)cs1,-7.35%
2,O=C(Cc1cccnc1)NC1COc2ccccc2C1=O (stereo not given),-3.77%
3,CS(=O)(=O)c1ccccc1-n1cc(NC(=O)CC2C=CCC2)cn1 (stereo not given),1.78%
4,CN(C)CCN(Cc1ccc(C#N)cc1)C(=O)c1ccn(C)c(=O)c1,16.8%
5,C=C(C)CNc1nc(CS(=O)(=O)c2ccccc2)cs1,-8.37%
6,COCCN(Cc1coc(-c2cccc(Cl)c2)n1)C1CC1,3.92%
7,CN(CCOCC(F)(F)F)CC1CCN(CCO)CC1,5.68%
8,CC1(C)CCN1C(=O)c1cc(F)cc2[nH]cnc12,-7.09%
9,Cc1nn(C)c(Cl)c1C1CCCN1Cc1nnc(C2CC2)n1C (stereo not given),-2.24%
10,CCN1CC(COC(=O)c2cc(Br)ccc2F)CC1=O (stereo not given),5.09%
11,CSCC(C)(O)CNC(=O)Nc1ccc(C)cc1Br (stereo not given),-9.83%
12,O=C(C1CCS(=O)(=O)C1)N1CCC(=Cc2cccc(F)c2)CC1 (stereo not given),10.6%
13,COc1ncc(NCc2ccc(C#N)cc2)cc1C(N)=O,0.217%
14,CCC(=O)N1CCN(c2ccc(C(=O)OC)cc2)CC1C (stereo not given),-13.5%
15,Nc1cc2c(nn1)CCN(C(=O)Cc1ccc3c(c1)CCCC3)C2,0.696%
16,Cn1c(NCC(=O)N2CCCC2)c(C#N)c(=O)n(C)c1=O,15.4%
17,Clc1ccc(C2(NCc3noc(C4CC4)n3)CCC2)cc1,5.04%
18,CC(O)CN1CCN(C(=O)CCOC(C)C)CC1 (stereo not given),-3.86%
19,Cc1nn(C)c(N(C)C)c1CNCc1ccnn1C,-3.35%
20,CCc1ncc2c(n1)CN(Cc1nnc(CC)o1)CC2,-8.8%
21,Nc1ncc(C(=O)N2CCN(c3nccs3)CC2)cc1Cl,-3.78%
22,CNC(=O)COC(=O)c1ccoc1CN1c2ccccc2CC1C (stereo not given),0.165%
23,OCC1CCCN1c1cc(NCCNc2cccnn2)ncn1 (stereo not given),18.5%

row,Compound,cytotoxicity at 10 µM
1,O=C(C1CC1)N1CCCC1c1nnc2n1CCCCC2 (stereo not given),-0.614%
2,CCc1nc(CN(C)Cc2nnc(-c3cccs3)o2)cs1,6.37%
3,Cc1nsc(NC2CCN(c3ccccc3OC(F)F)C2=O)n1 (stereo not given),2.14%
4,CN(Cc1cc(=O)c(O)co1)C1CCCN(c2ccccc2)C1 (stereo not given),-3.17%
5,Cc1n[nH]c(C2CN(CCCOc3cccc(Cl)c3)CCO2)n1 (stereo not given),-5.57%
6,CC1(C(=O)Nc2ccc(F)c(-n3cccc3)c2)CCOCC1,-0.0972%
7,Cc1ccc(C(NC(=O)Cn2cc(C3CC3)nn2)C2CC2)cc1 (stereo not given),-5.36%
8,CC(C)(C)Cc1nnc(NCc2cccc(C#N)c2)o1,-16.1%
9,CCc1ncc(C(=O)NC(C)(C)CC)s1,-0.343%
10,CC(C)CN1C(=O)C2(CCCC2)NC1c1cccnc1 (stereo not given),3.71%
11,Cc1cccc(-n2cnc(Cl)c2C(=O)O)c1,-1.26%
12,Cc1csc(C(C#N)C(=O)Nc2ccccc2)n1 (stereo not given),12.6%
13,O=C(NCc1ccco1)N1CCOC(c2ccccc2Cl)C1 (stereo not given),-1.91%
14,CCOC(=O)CN(C)Cc1cnc(C)s1,20.2%
15,COc1ccc(CNC2CCN(c3ccccc3)C2)cc1O (stereo not given),8.63%
16,COc1ccc(C(=O)NCCC(N)=O)c(I)c1,9.34%
17,COc1ccccc1CC(=O)NC1CCCc2cn[nH]c21 (stereo not given),17.1%
18,CN(C)C(=O)N1CCN(C(=O)c2ccn3ccnc3c2)CC1,-5.02%
19,CCN(Cc1csc(CS(C)(=O)=O)n1)c1cccc(F)c1,7.25%
20,Cn1cccc1C(=O)NC1(C(=O)NCC2CC2)CCCC1,-3.29%
21,COCC1CN(C(=O)Nc2cc(Cl)ccc2F)CCO1 (stereo not given),10.7%
22,COc1cc(C(=O)N(CCC#N)Cc2ccccn2)cc(OC)c1C,-15.1%
23,COCCCN(CCOC)C(=O)Nc1ccc(C)cc1C,4.16%

row,Compound,cytotoxicity at 10 µM
1,CCn1ccnc1CN1CCN(CCC(=O)NC(C)(C)C)CC1C (stereo not given),-15.8%
2,CC(=O)N1CC2(CCNCC2)c2cc(C)ccc21,-73.2%
3,O=C(C1CCOCC1)N1C[C@@H]2[C@@H](C1)OCC(=O)N2CC1CC1,2.29%
4,Cc1nonc1OCCNC(=O)COc1ccc(F)cc1F,-1.17%
5,Cc1nc(CN(Cc2ccncc2)C2CCN(C)CC2)cs1,-2.56%
6,CC(C)[C@H]1COC(=O)N1Cc1nccn1C(C)C,6.35%
7,Cc1cc(C)n(Cc2cc(C(=O)N3CCCCC3c3nccs3)n[nH]2)n1 (stereo not given),13.8%
8,CCC(C(=O)NC1(COC)CCCC1)n1cccn1 (stereo not given),-3.41%
9,CC(C)=CCn1ncc(N2CCOCC2)cc1=O,-9.96%
10,CC(=O)N1CCc2[nH]cnc2C12CCN(C(=O)Cc1ccccn1)CC2,1.76%
11,CCC(NC(=O)c1cc(NC(C)=O)ccc1Cl)c1cc(C)ccn1 (stereo not given),-16.5%
12,Cc1ccnc(CNC(=O)C2CC(=O)N(CCN(C)C)C2)c1 (stereo not given),-5.79%
13,COc1ccccc1CN1C(=O)O[C@@H]2CN(S(=O)(=O)N(C)C)C[C@@H]21,2.54%
14,CCc1cnc(NCc2ccccc2Cn2cccn2)nc1,-2.45%
15,COc1cc(OC)c2nc(NCCN3CCNC3=O)cc(C)c2c1,-3.4%
16,CCCOC1CCCN(c2nc(CC)nc3c2cnn3C)C1 (stereo not given),-3.29%
17,Cc1nn(-c2ccccc2)c2nc(C(C)(C)CN3CCN(C)CC3)[nH]c12,-2.13%
18,CCN1CCCC(c2c(-c3ccccc3)ncn2CCc2c[nH]cn2)C1 (stereo not given),-10.9%
19,O=C(NCCn1ccnc1-c1cc2n(n1)CCNC2)c1ccc(F)cc1,-16.9%
20,CCc1cnc(C)nc1N(C)CCCc1cnn(C)c1,-10%
21,CC1(C)CNC(=O)c2nc(CCN3CCC(C(N)=O)CC3)[nH]c2C1,-1.35%
22,CC(C)n1cnnc1CN(C)C(=O)C1CCCN(C2CCN(C)CC2)C1 (stereo not given),-1.26%
23,COCC(NC(=O)c1cc(NC(C)=O)ccc1Cl)c1ccccn1 (stereo not given),-12.1%

row,Compound,cytotoxicity at 10 µM
1,O=C(c1cncc(N2CCC3(CC2)NCCNC3=O)n1)N1CCCCC1,-2.4%
2,CCCn1cc(C(=O)N(C)Cc2nc(-c3ccccn3)no2)c(C)n1,0.334%
3,CC(C)(N)CN1CCC(c2nnc(CN3CCCC3)n2C2CC2)CC1,19.2%
4,NC(=O)C(NCc1nn(-c2ccccc2)c2c1CCC2)c1ccccc1 (stereo not given),-5.86%
5,COc1cccc(CNCC2CCN(CC(C)O)CC2)c1OC (stereo not given),-0.191%
6,Cc1ccccc1-c1noc(CN2CCc3cncnc3C2)n1,-11.5%
7,COc1cc(C(=O)N2CCCC(CNS(C)(=O)=O)C2)cc(OC)c1C (stereo not given),-7.69%
8,CCCc1nnsc1C(=O)N1CCN(CC(O)c2ccco2)CC1 (stereo not given),-7.86%
9,CC(=O)N1CCCCCC1C1CCN(Cc2nc(C(C)C)no2)CC1 (stereo not given),6.27%
10,COc1ccc(CC(=O)N2CCN(C)c3ncccc3C2)cc1,-5.79%
11,CN(C)Cc1cc(C2CCCCN2S(=O)(=O)Cc2ccccc2)nn1C (stereo not given),0.57%
12,O=C(Cc1cccnc1)N1CCC2(CC1)CCN(C1CCOCC1)CC2,-8.25%
13,O=C1NCCCCC1NCc1csc(-c2ccccn2)n1 (stereo not given),7.5%
14,Cc1sc(Br)cc1S(=O)(=O)NCCCN,0.973%
15,Cc1ccc2c(n1)N(C)CCN(C(=O)C1CC1)C2,-2.15%
16,Cc1cccc(CC(=O)N2CCCCC2CN)c1 (stereo not given),5.68%
17,O=C(c1cocn1)N1CCC2(CC1)COC(COCc1ccccn1)C2 (stereo not given),-116%
18,O=C1[C@H]2CN(Cc3ccoc3)C[C@H]2CN1Cc1cccnc1,-76.5%
19,CN(C)C(=O)CN1CCC2(C1)CN(CC1CCOC1)C2 (stereo not given),8.43%
20,Cc1ccc(N2CCN(Cc3ccccc3)C3(CCNCC3)C2=O)cn1,12.1%
21,CN(C)C(=O)CN1C[C@H]2CC[C@@H](C1)N(C(=O)CCCn1cncn1)C2,0.612%
22,C/C(Cl)=C/CNC(=O)C1CCC2(CC1)CN(C)C(=O)c1ccccc1O2 (stereo not given),4.52%
23,O=C(O)c1cc(C=Cc2cccc3ccccc23)ncn1,-12.1%
